# Assay outcomes: PubChem BioAssay, Broad Institute
# Cneo AK release – causes C. neoformans cell lysis; 0.2% of 360,000 active; AID 651654; lysis activity, % at 15 µM; adenylate kinase release luminescence, 4 h; normalised: neutral wells 0, clomiphene wells 100;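 active = mean lysis activity across replicates of at least 80%, whatever share of replicates individually reach that level; inactive = mean lysis activity below 80%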
#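 Assay system: C. neoformans cells. Amount: yeast cell density of 5 × 10^6 cells/mL. Technique: AK luminescence. Buffer or medium: YPD. Times: static 4 h at 37 °C with compound, 1 h detection. Dosing: single-point compound dose. Read-out: lysis from increased AK signal.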
# Ecoli rRNA inh – selective bacterial rRNA inhibition in E. coli; E. coli WT GFP vs humanized-ribosome RFP mutants, fluorescence, 24 h; active compounds read low; DMSO median 0, no signal -100; 1.6% of 350,000 active; GFP signal change (wild-type ribosome), % (concentration not given with the values);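 active = significant combined selectivity score with lowered wild-type GFP, culture density cut under 30%, mutant RFP and density less affected; inactive = any of these conditions unmet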
# ERAP1 inh – ERAP1 (human) enzyme inhibition. Q9NZ08. recombinant ERAP1, Leu-AMC fluorescence, 60 min. inhibition, % at 10.7 µM. 0.15% of 340,000 active. AID 652197;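 active = mean replicate inhibition of at least 30%, or all replicates individually reaching that 30% level; inactive = mean below 30% and not every replicate reaching it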;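 note: 0% = neutral control wells and 100% = L-leucinethiol positive control wells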
# FGF22 binding – binders of recombinant human FGF22 by thermal shift. AID 651658. Q9HCT0. 1.5% of 340,000 active. activity (Tm shift, normalised), % at 9.99 µM. SYPRO orange fluorescence; percent of sucrose octasulfate shift, DMSO zero;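 active = mean Tm shift, scaled 0 neutral to 100 positive control, at about 1.3% or above, every replicate too, limit read from the data; inconclusive = no clear call, values can overlap the other calls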
# Target sequence (Q9HCT0 whole entry, looked up): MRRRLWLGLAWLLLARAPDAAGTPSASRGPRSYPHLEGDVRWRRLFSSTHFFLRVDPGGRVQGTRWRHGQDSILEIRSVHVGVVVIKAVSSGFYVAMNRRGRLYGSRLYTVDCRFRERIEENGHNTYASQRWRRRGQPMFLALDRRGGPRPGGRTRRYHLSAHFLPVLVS
# Env fusion inh – HIV envelope-mediated fusion inhibition; inhibition, % at 12.3 µM; AID 651610; HeLa-JRFL Env/CEM21 cell fusion, luciferase; 1.1% of 360,000 active;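 active = mean replicate inhibition score of at least 50 and every replicate individually at or above 50; inconclusive = only one of the two criteria met; inactive = mean below 50 and not all replicates reaching 50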;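 note: 0% = plate neutral controls and 100% = maraviroc near 300 nM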
# PGC1a acetyl inh – PGC1a acetylation modulation, inhibitor mode; U2OS PGC1a acetylation, AlphaScreen anti-acetyl-lysine; with virally co-expressed GCN5 acetyltransferase; 0.17% of 350,000 active; inhibition, % at 15.6 µM; AID 651687;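 active = every replicate shows inhibition of at least 40%; inconclusive = mean inhibition at least 40% but some replicate below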;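 note: 0% = neutral control wells and 100% = positive control wells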
# C2C12 COX5a inh – reduces COX5a expression driven by PGC-1a in C2C12 myotubes | maximal activity, % | 45 tested, under 10 active | shares compounds with PGC1a acetyl inh | AID 743461 | C2C12 myotubes PGC-1a adenovirus, COX5a qPCR;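 active = fitted dose curve reaching 40% activity at or below the highest valid dose tested; inconclusive = flat fit between 30% and 70%, or an unusable fit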
# AID743468 – change in PGC-1a target gene PDK4 expression, dose response, C2C12 myotubes, RT-qPCR, cherry-pick. shares compounds with PGC1a acetyl inh. PGC-1a adenovirus, PDK4 mRNA qPCR. PDK4 expression increase, % at 19.5 µM. 45 tested, under 10 active. AID 743468;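 active = fitted curve reaching a 40% PDK4 expression rise at or below the top valid tested dose; inconclusive = no clear call, values can overlap the other calls; inactive = the rest, including shifts the wrong way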
# AID977621 – growth inhibition of wild-type GFP E. coli, dose response, H69 mutant RFP, cherry-pick; shares compounds with Ecoli rRNA inh; E. coli wild-type GFP strain growth, fluorescence, 24 h; activity change, negative = inhibition at 50 µM; 1,900 tested, under 10 active; AID 977621;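 active = Wild-type ribosome reporter drop at least double the humanized mutant ribosome reporter drop, growth loss under a set limit; inconclusive = no clear call, values can overlap the other calls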;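 note: wild-type GFP and H69 mutant RFP strains grown together 50/50 in each well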
# AID977628 – growth of wild-type and h24-humanized E. coli strains – h24 mutant RFP vs wild-type GFP, cherry-pick, dose response; shares compounds with Ecoli rRNA inh; E. coli WT GFP strain growth, fluorescence, 24 h; activity change, negative = inhibition at 50 µM; 1,900 tested, under 10 active;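 active = compound lowering the normal-ribosome reporter at least twice as much as the humanized-ribosome reporter, growth loss under a set limit; inconclusive = no clear call, values can overlap the other calls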;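 note: wild-type GFP and h24 humanized RFP strains co-cultured 1 to 1 per well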
# An asterisk follows results filed as active; ? = inconclusive; nt = no result given; ! = not confirmed by another sample; [ ] = remark or other dose. The list is not random: actives were taken first. Their share in the collection is about 3.5%.
SMILES,Cneo AK release,Ecoli rRNA inh,ERAP1 inh,FGF22 binding,Env fusion inh,PGC1a acetyl inh,C2C12 COX5a inh,AID743468,others
COc1ccc(C(=O)N/N=C/c2ccc(OC)c(CSc3ccccn3)c2)cc1,nt,-2.8,6.1,-0.1,8.6,1.6,nt,nt,
CSc1nc2nc3c(cc2c(=O)n1-c1ccccc1C)CCCC3,1.6,-29.5*,17.4,0.2,5.9,-4.7,nt,nt,AID977621=-15.5;AID977628=-10.9
Cc1cc(C)cc(OC(=O)CS(=O)c2ccc(C(F)(F)F)cc2[N+](=O)[O-])c1 (stereo unspecified),-1.6,nt,nt,nt,-150.5,-63.9,-29.4,-14.9,
CO[C@H]1CN(C)C(=O)c2ccc(NC(=O)c3cc(C)on3)cc2OC[C@@H](C)N(C(C)=O)C[C@@H]1C,1.1,-0.6,-0.6,0.3,-2.2[16.7 µM],-6.0,nt,nt,
CCN(CC)c1nc(C(F)(F)F)nc2c1nnn2Cc1ccccc1,1.5,2.8,-0.1,0.0,-1.6,0.9,nt,nt,
COc1ccc(C(=O)Nc2nc3ccc(OC)cc3s2)cc1,-1.8,-31.6*,-0.7,0.2,-81.5,nt,nt,nt,AID977628=?
C/C(CC(=O)Nc1ccc(Cl)cc1C(F)(F)F)=N\NC(=O)c1cccs1,2.6,-4.8,2.5,0.0,-19.8,-2.4,nt,nt,
CCC1(C)Cc2ccccc2-c2nc(NCCO)[nH]c(=O)c21 (stereo unspecified),7.5,-40.3,-2.6,nt,nt,nt,nt,nt,
C[C@H](CO)N1C[C@H](C)[C@@H](CN(C)Cc2cccnc2)Oc2cc(C#CC3CCCCC3)ccc2S1(=O)=O,-5.2,-3.7,0.3,-0.1,20.8[16.7 µM],?,39.1,2.4,
O=C(COc1ccccc1Cl)Nc1nc(-c2ccncc2)cs1,-1.1,-20.4*,-0.1,0.5,-16.7,nt,nt,nt,AID977621=-3.8;AID977628=-12.9
COc1ccc(N2C(=O)C3C(c4ccc(C(=O)O)cc4)NC(Cc4ccccc4)(C(=O)O)C3C2=O)c([N+](=O)[O-])c1 (stereo unspecified),nt,-19.3*,9.8,0.2,4.0,nt,nt,nt,AID977621=3.75;AID977628=3.85
Cc1ccc(C)c(N2CCN(S(=O)(=O)c3ccc4[nH]c(=O)c(=O)[nH]c4c3)CC2)c1,0.0,nt,nt,nt,-21.4,3.7,nt,nt,
O=C(Nc1ccc(N2CCN(Cc3ccccc3F)CC2)cc1)c1ccc([N+](=O)[O-])o1,-0.9,nt,-4.2,0.0,-168.9,72.7*,-40.1,14.6,
Cn1nnnc1SCC(=O)NCc1cccc(C(=O)O)c1,5.3,nt,nt,nt,-65.2,?,-25.7,-5.7,
COC(=O)c1ccc(CSc2nc3ccccc3s2)o1,-5.2,-32.7*,0.0,0.0,nt,4.2,nt,nt,AID977621=11.1;AID977628=-2.88
CC1CCCCN1CC(O)COCCC12CC3CC(CC(C3)C1)C2 (stereo unspecified),0.2,-28.7*,10.3,-0.1,32.5,-18.6,nt,nt,AID977621=-23.1
Cc1ccccc1S(=O)(=O)N1[C@H](C#N)[C@H](c2ccc(C#CC3CCCCC3)cc2)[C@@H]1CO,-2.6,0.4,-3.2,0.1,16.0[16.7 µM],0.0,nt,nt,
COc1ccc(C)cc1NC(=O)CSc1nnc(-c2cc(C)[nH]n2)n1N,0.7,3.1,-1.0,-0.1,18.3,1.4,nt,nt,
CCOCCCNC(=O)C(NC(=O)c1ccccc1O)c1ccc(C)cc1 (stereo unspecified),nt,-19.1*,0.3,0.5,3.9,-3.0,nt,nt,AID977621=-6.28;AID977628=-2.58
Cc1ccccc1CNC(=O)c1csc([C@@H]2O[C@H](CO)[C@@H](O)[C@H]2O)n1,1.1,11.7,12.2,-0.2,-26.8,5.9,nt,nt,
CCOC(=O)c1c2c(n(C)c1C)C(=O)C(=O)c1ccc(Br)cc1-2,-3.9,nt,nt,nt,-17.5,-83.3,-37.1,-30.8[6.8 µM],
Cc1noc(C)c1S(=O)(=O)N1CCC(C(=O)N(C)Cc2ccccc2)CC1,0.6,nt,nt,nt,nt,-6.9,nt,nt,
C=CS(=O)(=O)N(Cc1ccccc1Br)[C@H](CO)Cc1ccccc1,-1.6,-7.3,0.6,-0.1,49.9,?,-23.9,-28.9,
CC(C)CC#Cc1ccc2c(c1)O[C@@H](CN(C)Cc1ccccc1)[C@@H](C)CN([C@@H](C)CO)S2(=O)=O,nt,-7.6,nt,nt,36.9[16.7 µM],38.4,nt,nt,
COc1cc(Nc2c3ccccc3nc3ccccc23)cc(OC)c1OC,-0.9,-25.1,-25.4,0.0,-75.7,-12.2,nt,nt,
SMILES,Cneo AK release,Ecoli rRNA inh,ERAP1 inh,FGF22 binding,Env fusion inh,PGC1a acetyl inh,C2C12 COX5a inh,AID743468,others
CCn1cc(CCC(=O)NC(C)c2ccccc2)c2ccccc21 (stereo unspecified),-1.9,-7.8,4.2,0.0,-1.1,nt,nt,nt,
CCOC(=O)c1nnc(-c2ccccc2)o1,2.7,nt,nt,nt,1.6,7.9,nt,nt,
COc1ccccc1N1CCN(/N=C\c2ccccc2)CC1,0.4,7.5,-0.1,0.1,-34.8,-1.4,nt,nt,
COC(=O)c1nn(-c2ccccc2)ccc1=O,nt,nt,nt,nt,nt,44.3*,-33.4,-11.0,
Cc1ccc(-c2ccc(C3[C@@H]4CN(C(=O)Nc5ccc(C(F)(F)F)cc5)C[C@H]3N4)cc2)cc1 (stereo partly specified),nt,-60.0,-5.6,nt,nt,69.7*!,-32.2,-14.8,
Cc1ccc(S(=O)(=O)N(C)C[C@H]2Oc3cc(C#Cc4ccncc4)ccc3S(=O)(=O)N([C@H](C)CO)C[C@H]2C)cc1,-3.6,0.1,1.3,-0.5,nt,44.4*,23.0,-8.4,
CCN=c1scc(-c2ccc3c(c2)NC(=O)CO3)n1N=C1CCCC1,-0.6,-14.2,3.5,-0.4,46.6,5.7,nt,nt,
Cc1ccc(-c2nc(NC(=O)c3nn(C)cc3[N+](=O)[O-])sc2C)cc1,-7.4,0.9,-2.4,0.2,nt,95.7*,-24.9,4.0[6.8 µM],
COc1ccc(Cl)cc1NC(=O)CN(C)CC(=O)Nc1cccc(S(=O)(=O)N2CCCC2)c1,-8.0,-5.0,1.6,-0.3,12.0,nt,nt,nt,
COC(=O)c1cc2c(c3c4ccccc4n(S(=O)(=O)c4ccccc4)c13)C(=O)N(Cc1ccco1)C2,nt,-19.4,-0.4,-0.1,-8.0,nt,nt,nt,
Cc1cc(-n2cccn2)ccc1CN1CCN(CC(C)C)C(CCO)C1 (stereo unspecified),-0.3,3.8,-3.8,0.5,6.8,5.2,nt,nt,
O=C(Nc1cccc(F)c1)N1CC(=O)N2[C@@H](CO)[C@@H](c3ccc(C#Cc4cccnc4)cc3)[C@@H]2C1,nt,-6.4,0.9,nt,nt,?,-24.7,49.0*,
CCCN(CC)c1ncnc2[nH]ncc12,0.8,4.8,-7.4,-0.2,15.7,?,15.3,61.6*,
